Experimental data: ChEMBL document CHEMBL5724801, “EUbOPEN Chemogenomics Library - Multiplex” (2024)
Several values for one entry are separate records, joined by “and”; a condition that tells them apart may be missing. Identical values can stand only once.

What was measured:
Fibroblast = test: Multiplex assay against human fibroblast; format: toxicity, cell-based
How it was run: (§1)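 Four dyes were applied at seeding to live cells: Hoechst33342, BioTracker Green Microtubule Cytoskeleton Dye, MitoTracker Red and Annexin V Alexa Fluor 680. Imaging after compound addition used a CQ1 microscope at 37°C and 5% CO2. CellPathfinder machine-learning gating then sorted cells into Hoechst high-intensity objects or normal cells, normal cells into healthy, pyknosed or fragmented nuclei, and pyknosed cells into mitotic or apoptotic, with tubulin, mitochondrial-mass and membrane-permeability phenotypes given as per cents of healthy-nucleus cells.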

HEK-293T = test: Multiplex assay against HEK293T; format: toxicity, cell-based; details: human; how it was run: as §1
[1] = 12 h, 1 µM, compound concentration 1 uM
[2] = 12 h, 10 µM, compound concentration 10 uM
[3] = 24 h, 1 µM, compound concentration 1 uM
[4] = 24 h, 10 µM, compound concentration 10 uM
[5] = 48 h, 1 µM, compound concentration 1 uM
[6] = 48 h, 10 µM, compound concentration 10 uM

C=CC(=O)Nc1cc(Nc2nccc(-n3cc(CN(C)C)c(-c4ccccc4)n3)n2)c(OC)cc1N1CCOCC1 [LAZERTINIB]
Population Fragmented Nuclei (%) (Fibroblast; [1]): 17.06% and 10.42% | Population Healthy Nuclei (%) (Fibroblast; [1]): 39.41% and 72.59% | Population Hoechst High Intensity Objects (%) (Fibroblast; [1]): 0% | Population Membrane Permeable-Phenotype (%) (Fibroblast; [1]): 5.97% and 4.26% | Population Mitochondria Different-Phenotype (%) (Fibroblast; [1]): 13.43% and 12.77% | Population Mitotic Cells (%) (Fibroblast; [1]): 97.3% and 84.09% | Population Normal (%) (Fibroblast; [1]): 100% | Population Pyknosed Nuclei (%) (Fibroblast; [1]): 43.53% and 16.99% | Population Tubulin-Different-Phenotype (%) (Fibroblast; [1]): 26.87% and 71.81% | Total Cell Count (Fibroblast; [1]): 170 and 259 | Population Apoptotic (%) (Fibroblast; [2]): 18.84% and 24.56% | Population Fragmented Nuclei (%) (Fibroblast; [2]): 21.15% and 12.73% | Population Healthy Nuclei (%) (Fibroblast; [2]): 34.62% and 72.47% | Population Hoechst High Intensity Objects (%) (Fibroblast; [2]): 0% | Population Membrane Permeable-Phenotype (%) (Fibroblast; [2]): 1.85% and 8.24% | Population Mitochondria Different-Phenotype (%) (Fibroblast; [2]): 48.15% and 27.24% | Population Mitotic Cells (%) (Fibroblast; [2]): 81.16% and 75.44% | Population Normal (%) (Fibroblast; [2]): 100% | Population Pyknosed Nuclei (%) (Fibroblast; [2]): 44.23% and 14.81% | Population Tubulin-Different-Phenotype (%) (Fibroblast; [2]): 55.56% and 80.65% | Total Cell Count (Fibroblast; [2]): 156 and 385 | Population Fragmented Nuclei (%) (Fibroblast; [3]): 8.12% and 9.88% | Population Healthy Nuclei (%) (Fibroblast; [3]): 60.62% and 75.1% | Population Hoechst High Intensity Objects (%) (Fibroblast; [3]): 0% | Population Membrane Permeable-Phenotype (%) (Fibroblast; [3]): 6.19% and 3.68% | Population Mitochondria Different-Phenotype (%) (Fibroblast; [3]): 23.71% and 17.89% | Population Mitotic Cells (%) (Fibroblast; [3]): 90% and 52.63% | Population Normal (%) (Fibroblast; [3]): 100% | Population Pyknosed Nuclei (%) (Fibroblast; [3]): 31.25% and 15.02% | Population Tubulin-Different-Phenotype (%) (Fibroblast; [3]): 34.02% and 66.32% | Total Cell Count (Fibroblast; [3]): 160 and 253 | Population Apoptotic (%) (Fibroblast; [4]): 52.31% and 34.69% | Population Healthy Nuclei (%) (Fibroblast; [4]): 37.75% and 81.53% | Population Hoechst High Intensity Objects (%) (Fibroblast; [4]): 0% | Population Membrane Permeable-Phenotype (%) (Fibroblast; [4]): 5.26% and 2.72% | Population Mitochondria Different-Phenotype (%) (Fibroblast; [4]): 43.86% and 34.14% | Population Mitotic Cells (%) (Fibroblast; [4]): 47.69% and 65.31% | Population Normal (%) (Fibroblast; [4]): 100% | Population Tubulin-Different-Phenotype (%) (Fibroblast; [4]): 57.89% and 76.44% | Total Cell Count (Fibroblast; [4]): 151 and 406 | Population Apoptotic (%) (Fibroblast; [5]): 16.67% and 20.83% | Population Fragmented Nuclei (%) (Fibroblast; [5]): 12.14% and 10.42% | Population Healthy Nuclei (%) (Fibroblast; [5]): 77.46% and 80.31% | Population Hoechst High Intensity Objects (%) (Fibroblast; [5]): 0% | Population Membrane Permeable-Phenotype (%) (Fibroblast; [5]): 0.75% and 1.92% | Population Mitochondria Different-Phenotype (%) (Fibroblast; [5]): 11.19% and 8.17% | Population Mitotic Cells (%) (Fibroblast; [5]): 83.33% and 79.17% | Population Normal (%) (Fibroblast; [5]): 100% | Population Pyknosed Nuclei (%) (Fibroblast; [5]): 10.4% and 9.27% | Population Tubulin-Different-Phenotype (%) (Fibroblast; [5]): 27.61% and 62.5% | Total Cell Count (Fibroblast; [5]): 173 and 259 | Population Apoptotic (%) (Fibroblast; [6]): 64.71% and 51.61% | Population Fragmented Nuclei (%) (Fibroblast; [6]): 24.65% and 10.26% | Population Healthy Nuclei (%) (Fibroblast; [6]): 51.41% and 82.52% | Population Hoechst High Intensity Objects (%) (Fibroblast; [6]): 0% | Population Membrane Permeable-Phenotype (%) (Fibroblast; [6]): 1.37% and 2.82% | Population Mitotic Cells (%) (Fibroblast; [6]): 35.29% and 48.39% | Population Normal (%) (Fibroblast; [6]): 100% | Population Tubulin-Different-Phenotype (%) (Fibroblast; [6]): 49.32% and 60.73% | Population Apoptotic (%) (HEK-293T; [1]): 14.72% and 15.96% | Population Fragmented Nuclei (%) (HEK-293T; [1]): 1.35% and 8.26% | Population Hoechst High Intensity Objects (%) (HEK-293T; [1]): 0.67% and 0% | Population Membrane Permeable-Phenotype (%) (HEK-293T; [1]): 0.77% and 5.88% | Population Mitochondria Different-Phenotype (%) (HEK-293T; [1]): 33.85% and 11.76% | Population Mitotic Cells (%) (HEK-293T; [1]): 85.28% and 84.04% | Population Normal (%) (HEK-293T; [1]): 99.33% and 100% | Population Pyknosed Nuclei (%) (HEK-293T; [1]): 54.88% and 77.69% | Population Tubulin-Different-Phenotype (%) (HEK-293T; [1]): 31.54% and 82.35% | Total Cell Count (HEK-293T; [1]): 299 and 121 | Population Apoptotic (%) (HEK-293T; [2]): 22.22% and 29.59% | Population Fragmented Nuclei (%) (HEK-293T; [2]): 3.83% and 10% | Population Healthy Nuclei (%) (HEK-293T; [2]): 22.97% and 8.33% | Population Hoechst High Intensity Objects (%) (HEK-293T; [2]): 0.48% and 0% | Population Membrane Permeable-Phenotype (%) (HEK-293T; [2]): 0% | Population Mitochondria Different-Phenotype (%) (HEK-293T; [2]): 47.92% and 60% | Population Mitotic Cells (%) (HEK-293T; [2]): 77.78% and 70.41% | Population Normal (%) (HEK-293T; [2]): 99.52% and 100% | Population Pyknosed Nuclei (%) (HEK-293T; [2]): 73.21% and 81.67% | Population Tubulin-Different-Phenotype (%) (HEK-293T; [2]): 75% and 80% | Total Cell Count (HEK-293T; [2]): 210 and 120 | Population Apoptotic (%) (HEK-293T; [3]): 15.83% and 31.58% | Population Fragmented Nuclei (%) (HEK-293T; [3]): 1.82% and 4.92% | Population Hoechst High Intensity Objects (%) (HEK-293T; [3]): 0.45% and 0% | Population Membrane Permeable-Phenotype (%) (HEK-293T; [3]): 3.41% and 4.76% | Population Mitochondria Different-Phenotype (%) (HEK-293T; [3]): 36.18% and 52.38% | Population Mitotic Cells (%) (HEK-293T; [3]): 84.17% and 68.42%
